ChEMBL document CHEMBL3407428, “Synthesis, in vitro and in vivo antitumor activity of scopoletin-cinnamic acid hybrids” (Eur J Med Chem, 2015)
The source made the active and inactive calls. The calls are words filed in the database; no cut-off is given here.

Experiments:
MCF7 = assay: Cytotoxicity against human MCF7 cells assessed as growth inhibition at 10^-5 M after 72 hrs by MTT assay relative to control; format: functional; conditions: MCF7, 72 h, read-out: GI
A549 [1] = assay: Cytotoxicity against human A549 cells assessed as growth inhibition at 10^-5 M after 72 hrs by MTT assay relative to control; format: functional; conditions: A549, 72 h, read-out: GI
HeLa = assay: Cytotoxicity against human HeLa cells assessed as growth inhibition at 10^-5 M after 72 hrs by MTT assay relative to control; format: functional; conditions: read-out: GI
MDA-MB-231 [2] = assay: Cytotoxicity against human MDA-MB-231 cells assessed as growth inhibition at 10^-5 M after 72 hrs by MTT assay relative to control; format: functional; conditions: MDA-MB-231, 72 h, read-out: GI
[3] = Cytotoxicity against human HCT116 cells assessed as growth inhibition at 10^-5 M after 72 hrs by MTT assay relative to control; format: functional; conditions: HCT-116, 72 h, read-out: GI
A549 [4] = assay: Cell cycle arrest in human A549 cells assessed as accumulation at S phase at 1 uM after 24 hrs by propidium iodide staining-based flow cytometric analysis relative to control; format: functional
Method in brief: (§1)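 A549 cells (3 × 10^5 per well) were seeded overnight, then treated at 0, 0.01, 0.1 or 1 µM for 24 h. Cells were harvested, washed in cold PBS and fixed in cold 70% ethanol for at least 24 h. They were then RNase A-treated and stained with propidium iodide (50 µg/mL) at room temperature. DNA content was analysed by FACSCalibur flow cytometry.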

[5] = test system: Lewis lung carcinoma cell line; assay: Antitumor activity against mouse LLC cells allografted in C57BL/6 mouse assessed as tumor growth inhibition at 2.5 mg/kg, ip administered for 14 days measured on day 15 relative to control; format: functional; conditions: route intraperitoneal, read-out: TGI
Method in brief: (§2)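 Female C57BL/6 mice (18–22 g) given 3 × 10^6 Lewis lung cancer cells subcutaneously in the right flank; dosing began 7 to 21 days after inoculation. Mice were randomized into groups of 10. Treatment was intraperitoneal daily for 14 days at 2.5, 5 or 10 mg/kg, with a saline control group. Tumors were excised and weighed when the mice were killed after 14 days.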

A549 [6] = assay: Cell cycle arrest in human A549 cells assessed as accumulation at S phase at 0.1 uM after 24 hrs by propidium iodide staining-based flow cytometric analysis relative to control; format: functional; method in brief: as §1
A549 [7] = assay: Induction of apoptosis in human A549 cells assessed as dead cells at 0.1 uM after 24 hrs by Annexin V and propidium iodide staining-based flow cytometric analysis (reference value: 1.4%); format: functional
A549 [8] = assay: Cell cycle arrest in human A549 cells assessed as accumulation at S phase at 0.01 uM after 24 hrs by propidium iodide staining-based flow cytometric analysis relative to control; format: functional; method in brief: as §1
[9] = test system: Lewis lung carcinoma cell line; assay: Antitumor activity against mouse LLC cells allografted in C57BL/6 mouse assessed as tumor growth inhibition at 10 mg/kg, ip administered for 14 days measured on day 15 relative to control; format: functional; conditions: route intraperitoneal, read-out: TGI; method in brief: as §2
A549 [10] = assay: Cell cycle arrest in human A549 cells assessed as accumulation at G2/M phase at 0.01 to 1 uM after 24 hrs by propidium iodide staining-based flow cytometric analysis; format: functional; method in brief: as §1
[11] = Cytotoxicity against human HCT116 cells assessed as growth inhibition after 72 hrs by MTT assay; format: functional, cell-based; conditions: HCT-116, 72 h
Method in brief: (§3)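 MTT viability assay. Cells were seeded at 5000 per well, incubated overnight, then exposed to compound at a range of concentrations for 72 h. MTT was added from a 5 mg/mL stock for 4 h, and absorbance was read at 570 nm. IC50 (50% viability inhibition) was calculated by the logit method. Each concentration was run at least three times.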

A549 [12] = assay: Induction of apoptosis in human A549 cells assessed as early apoptotic cells at 1 uM after 24 hrs by Annexin V and propidium iodide staining-based flow cytometric analysis (reference value: 8.2%); format: functional
A549 [13] = assay: Cytotoxicity against human A549 cells assessed as growth inhibition after 72 hrs by MTT assay; format: functional, cell-based; conditions: A549, 72 h; method in brief: as §3
A549 [14] = assay: Induction of apoptosis in human A549 cells assessed as viable cells at 0.01 uM after 24 hrs by Annexin V and propidium iodide staining-based flow cytometric analysis (reference value: 83%); format: functional; conditions: A549, 24 h, read-out: Activity
A549 [15] = assay: Induction of apoptosis in human A549 cells assessed as late apoptotic cells at 1 uM after 24 hrs by Annexin V and propidium iodide staining-based flow cytometric analysis (reference value: 7.4%); format: functional
A549 [16] = assay: Induction of apoptosis in human A549 cells assessed as late apoptotic cells at 0.01 uM after 24 hrs by Annexin V and propidium iodide staining-based flow cytometric analysis (reference value: 7.4%); format: functional
A549 [17] = assay: Induction of apoptosis in human A549 cells assessed as late apoptotic cells at 0.1 uM after 24 hrs by Annexin V and propidium iodide staining-based flow cytometric analysis (reference value: 7.4%); format: functional
Mus musculus = assay: Toxicity in C57BL/6 mouse allografted with mouse LLC cells assessed as change in body weight at 2.5 to 10 mg/kg, ip administered for 14 days measured during compound dosing; format: organism-based; parameters: dose 2.5-10 mg/kg, route intraperitoneal; conditions: in vivo, 336 h
Method in brief: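 LLC-bearing female C57BL/6 mice (18–22 g; 3 × 10^6 cells s.c., right flank) were randomized into groups of 10 and dosed i.p. daily for 14 days, with a saline control. Body weight was recorded every day from the first treatment.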

A549 [18] = assay: Induction of apoptosis in human A549 cells assessed as early apoptotic cells at 0.01 uM after 24 hrs by Annexin V and propidium iodide staining-based flow cytometric analysis (reference value: 8.2%); format: functional
A549 [19] = assay: Induction of apoptosis in human A549 cells assessed as viable cells at 1 uM after 24 hrs by Annexin V and propidium iodide staining-based flow cytometric analysis (reference value: 83%); format: functional; conditions: A549, 24 h, read-out: Activity
[20] = test system: Lewis lung carcinoma cell line; assay: Antitumor activity against mouse LLC cells allografted in ip dosed C57BL/6 mouse assessed as tumor growth inhibition administered for 14 days measured on day 15; format: functional, organism-based; method in brief: as §2
A549 [21] = assay: Induction of apoptosis in human A549 cells assessed as dead cells at 0.01 uM after 24 hrs by Annexin V and propidium iodide staining-based flow cytometric analysis (reference value: 1.4%); format: functional
A549 [22] = assay: Induction of apoptosis in human A549 cells assessed as early apoptotic cells at 0.1 uM after 24 hrs by Annexin V and propidium iodide staining-based flow cytometric analysis (reference value: 8.2%); format: functional
A549 [23] = assay: Cell cycle arrest in human A549 cells assessed as accumulation at G0/G1 phase at 0.01 to 1 uM after 24 hrs by propidium iodide staining-based flow cytometric analysis; format: functional; conditions: in the assay text read “S phase” for “G0/G1 phase”; method in brief: as §1
A549 [24] = assay: Induction of apoptosis in human A549 cells assessed as dead cells at 1 uM after 24 hrs by Annexin V and propidium iodide staining-based flow cytometric analysis (reference value: 1.4%); format: functional
MDA-MB-231 [25] = assay: Cytotoxicity against human MDA-MB-231 cells assessed as growth inhibition after 72 hrs by MTT assay; format: functional, cell-based; conditions: MDA-MB-231, 72 h; method in brief: as §3
[26] = test system: Lewis lung carcinoma cell line; assay: Antitumor activity against mouse LLC cells allografted in C57BL/6 mouse assessed as tumor growth inhibition at 5 mg/kg, ip administered for 14 days measured on day 15 relative to control; format: functional; conditions: route intraperitoneal, read-out: TGI; method in brief: as §2
A549 [27] = assay: Induction of apoptosis in human A549 cells assessed as viable cells at 0.1 uM after 24 hrs by Annexin V and propidium iodide staining-based flow cytometric analysis (reference value: 83%); format: functional; conditions: A549, 24 h, read-out: Activity

COc1cc2ccc(=O)oc2cc1OC(=O)/C=C/c1ccccc1
inhibition of growth at 10 µM (MCF7): 3.65% | inhibition of growth at 10 µM (A549 [1]): 19.4% | inhibition of growth at 10 µM (HeLa): 19.4% | inhibition of growth at 10 µM (MDA-MB-231 [2]): 10.1% | inhibition of growth at 10 µM [3]: 12.2%

COc1cc2ccc(=O)oc2cc1OC(=O)/C=C/c1ccc(C#N)cc1
inhibition of growth at 10 µM (MCF7): 10.5% | inhibition of growth at 10 µM (A549 [1]): 17.9% | inhibition of growth at 10 µM (HeLa): 13.2% | inhibition of growth at 10 µM (MDA-MB-231 [2]): 14.3% | inhibition of growth at 10 µM [3]: 13.6%

COc1ccc(/C=C/C(=O)Oc2cc3oc(=O)ccc3cc2OC)cc1
inhibition of growth at 10 µM (MCF7): 13.7% | inhibition of growth at 10 µM (A549 [1]): 0.53% | inhibition of growth at 10 µM (HeLa): 19.5% | inhibition of growth at 10 µM (MDA-MB-231 [2]): 20.8% | inhibition of growth at 10 µM [3]: 31.6%

COc1cc(/C=C/C(=O)Oc2cc3oc(=O)ccc3cc2OC)ccc1OCc1ccccc1
inhibition of growth at 10 µM (MCF7): 9.91% | inhibition of growth at 10 µM (A549 [1]): 10.4% | inhibition of growth at 10 µM (HeLa): 2.36% | inhibition of growth at 10 µM (MDA-MB-231 [2]): 1.39% | inhibition of growth at 10 µM [3]: 4.36%

COc1cc2cc(NC(=O)/C=C/c3ccc(Cl)cc3)c(=O)oc2cc1O
Activity (A549 [4]): 19.3% | inhibition in vivo at 2.5 mg/kg [5]: 18.1% | Activity (A549 [6]): 19.6% | Activity (A549 [7]): 2.4% | Activity (A549 [8]): 9.2% | inhibition in vivo at 10 mg/kg [9]: 49.5% | inhibition of growth at 10 µM (MCF7): 70.1% | Activity (A549 [10]): inactive | IC50 [11]: 684 nM | Activity (A549 [12]): 24.3% | IC50 (A549 [13]): 249 nM | viability at 0.01 µM (A549 [14]): 86.4% | Activity (A549 [15]): 7.3% | Activity (A549 [16]): 3.7% | Activity (A549 [17]): 3.6% | Activity (Mus musculus): Non-toxic | inhibition of growth at 10 µM (A549 [1]): 87.9% | Activity (A549 [18]): 5.7% | viability at 1 µM (A549 [19]): 66.5% | inhibition of growth at 10 µM (HeLa): 86.2% | inhibition of growth at 10 µM (MDA-MB-231 [2]): 70.8% | TGI [20]: Dose-dependent effect | Activity (A549 [21]): 4.3% | Activity (A549 [22]): 8.3% | inhibition of growth at 10 µM [3]: 64.3% | Activity (A549 [23]): Active | Activity (A549 [24]): 1.8% | IC50 (MDA-MB-231 [25]): 231 nM | inhibition in vivo at 5 mg/kg [26]: 33.6% | viability at 0.1 µM (A549 [27]): 85.7%

COc1cc2cc(NC(=O)/C=C/c3ccc(C#N)cc3)c(=O)oc2cc1O
inhibition of growth at 10 µM (MCF7): 27.3% | inhibition of growth at 10 µM (A549 [1]): 36.9% | inhibition of growth at 10 µM (HeLa): 27.1% | inhibition of growth at 10 µM (MDA-MB-231 [2]): 13.1% | inhibition of growth at 10 µM [3]: 14.1%

COc1cc(CCC(=O)Oc2cc3oc(=O)ccc3cc2OC)ccc1O
inhibition of growth at 10 µM (MCF7): 8.55% | inhibition of growth at 10 µM (A549 [1]): 6.16% | inhibition of growth at 10 µM (HeLa): 15.4% | inhibition of growth at 10 µM (MDA-MB-231 [2]): 9.73% | inhibition of growth at 10 µM [3]: 16.1%

COc1cc2ccc(=O)oc2cc1O [SCOPOLETIN]
inhibition of growth at 10 µM (MCF7): 2.63% | IC50 [11]: > 30000 nM | IC50 (A549 [13]): > 30000 nM | inhibition of growth at 10 µM (A549 [1]): 4.23% | inhibition of growth at 10 µM (HeLa): 0.98% | inhibition of growth at 10 µM (MDA-MB-231 [2]): 8.47% | inhibition of growth at 10 µM [3]: 1.36% | IC50 (MDA-MB-231 [25]): > 30000 nM

COc1cc2ccc(=O)oc2cc1OC(=O)/C=C/c1ccc(F)cc1
inhibition of growth at 10 µM (MCF7): 1.77% | inhibition of growth at 10 µM (A549 [1]): 21.4% | inhibition of growth at 10 µM (HeLa): 3.89% | inhibition of growth at 10 µM (MDA-MB-231 [2]): 19.3% | inhibition of growth at 10 µM [3]: 18%
